From PubChem BioAssay
SENP1 FRET inh = human SENP1 catalytic domain inhibitors, primary screen, biochemical, FRET, uHTS | recombinant SENP1 catalytic domain, CyPet-SUMO1-YPet FRET cleavage | inhibition, % at 10 µM | hit rate 0.21% among 360,000 | Sentrin-specific protease 1 (Homo sapiens), Q9P0U3;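 active = inhibition at least 30% at 10 µM, raw YFP signal under a set limit, fluorescence ratio 0.5 to 1.5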
Target sequence (Q9P0U3 419-644 limits assumed): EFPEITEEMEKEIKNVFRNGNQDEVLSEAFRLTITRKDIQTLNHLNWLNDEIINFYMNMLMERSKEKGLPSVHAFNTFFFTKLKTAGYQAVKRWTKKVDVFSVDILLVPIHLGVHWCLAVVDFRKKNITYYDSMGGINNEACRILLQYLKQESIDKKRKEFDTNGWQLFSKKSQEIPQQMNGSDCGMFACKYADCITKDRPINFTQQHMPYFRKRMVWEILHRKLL
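Test system: human SENP1 catalytic domain; medium: Tris pH 8 buffer plus EDTA, NaCl, BME, BSA, NP40, catalase; incubation: 50 min reaction at room temperature; technique: FRET, CFP and YFP emission; controls: no-enzyme low control and enzyme-plus-DMSO high control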
FAS-TE inh = FAS thioesterase domain inhibitors, primary screen, biochemical, fluorescence intensity, uHTS. inhibition, % at 15 µM. recombinant FAS-TE, OMFH fluorogenic substrate, fluorescence endpoint. Fatty acid synthase (Homo sapiens), P49327. hit rate 0.67% among 360,000;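 active = compounds whose normalised, plate-corrected inhibition of enzyme fluorescence in the single-dose primary screen is 50% or more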
Cardio protect = cardioprotection against H2O2-induced cell death, primary screen, uHTS, H9c2 cells, ATPLite luminescence | H9c2 cardiomyocytes, H2O2 injury protection, 2 h | protection from H2O2 cell death, % at 20 µM | hit rate 0.63% among 360,000 | AID 588492, 2011;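 active = compounds giving at least 50% protection of heart cells from peroxide-induced death in the single-dose screen, raw or plate-pattern-corrected value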
NR3A LBD binder = binders of NR3A ligand-binding domain, primary screen, biophysical, differential scanning fluorimetry, uHTS. AID 1259313, 2017. hit rate 2.5% among 340,000. NR3A LBD differential scanning fluorimetry, Tm shift; 0% = protein alone, 100% = glycine-bound protein. Glutamate receptor ionotropic, NMDA 3A (GRIN3A) ligand-binding domain. Tm shift relative to glycine control, % at 25 µM;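 active = melting temperature shift of at least 10% of the positive control shift, at one fixed dose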
Arrestin-AP2 inh = inhibitors of beta-arrestin/AP2 binding, primary screen, biochemical, GPCR trafficking, flow cytometry; FITC-arrestin peptide / GST-AP2 beads; AP2 beta2 appendage carries R879A mutation; inhibition, % at 10 µM; hit rate 0.31% among 340,000; AID 504490, 2011;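 active = inhibition above a set limit, near 3 SD of compounds lacking own fluorescence, cut at about 54% in these data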
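Test system: GST-tagged AP2 beta2-adaptin appendage (R879A) on 4 µm glutathione beads; also added: fluorescein-tagged arrestin peptide at 50 nM final; timing: 12 min plus 1 h, RT; signal: flow cytometry, FL1 (488/535 nm); read-out: percent drop in bead-associated FITC signal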
hiPSC survival = enhancers of single-cell hiPSC survival, primary screen, ATPlite luminescence. 100% = ROCK inhibitor wells, 0% = DMSO. survival enhancement, % at 20 µM. hit rate 0.044% among 360,000. AID 602274, 2012; in the data active = survival enhancement above about 18%;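 also: cells exposed to compounds for 16 hours before the ATP read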
Each line names hits and unclear results; the compound was inactive in the other large screens. The list is not random: actives were taken first. Their share in the collection is about 4%.

C/C(CCc1ccc2c(c1)OCO2)=N\N=C(/N)SC1CC(=O)N(c2ccc(Cl)cc2)C1=O (configuration not stated)	NR3A LBD binder 16
O=C1C=C(N2CCN(C(=O)c3ccccc3)CC2)C2(CCCCC2)O1	NR3A LBD binder 11
Cc1occc1C(=O)N/N=C/c1c(O)ccc2ccccc12	NR3A LBD binder 32.1
CN1OC[C@@H]2CN(S(=O)(=O)c3cccc4ccccc34)[C@H](c3ccc(-c4cccnc4)cc3)C[C@@H]21	none (no result: NR3A LBD binder, Arrestin-AP2 inh)
Nc1ccccc1-c1ccccc1N	none
O=C(N[C@H]1CC[C@H](CCNS(=O)(=O)c2ccc(Cl)cc2)O[C@@H]1CO)c1cccc(F)c1	none (no result: FAS-TE inh, Cardio protect, NR3A LBD binder, Arrestin-AP2 inh, hiPSC survival)
CCN(CC)c1ccc(C(=C2C=CC(=[N+](CC)CC)C=C2)c2ccc(N(CC)CC)cc2)cc1	NR3A LBD binder 351, Arrestin-AP2 inh 90
COC(=O)[C@@H](Cc1ccccc1)NC(=O)/C=C/[C@H]1O[C@@H](n2cnc3c(NC(=O)c4ccccc4)ncnc32)[C@H](O)[C@@H]1O	none (no result: NR3A LBD binder, Arrestin-AP2 inh)
Cc1ccc(C(=O)Nc2nnc(NC(=S)Nc3ccccc3)s2)cc1	NR3A LBD binder 32
O=[N+]([O-])c1ccc(NNC(=S)Nc2ccccc2)cc1	none
O=C(N/N=C/c1ccccc1)c1cc[n+]([O-])cc1	none
Cc1ccc(NC(=O)c2sc3ncn(CC(=O)N4CCN(c5ccccn5)CC4)c(=O)c3c2C)cc1Cl	NR3A LBD binder 14
Cc1ccc(N=Nc2ccc(O)cc2)c(Br)c1	NR3A LBD binder 13.2
COc1ccc(N2CC(C(=O)NCc3n[nH]c(=O)c4ccccc34)CC2=O)cc1 (configuration not stated)	Cardio protect 65
COc1ccc(Nc2cc(C)c3cc([N+](=O)[O-])ccc3n2)cc1	NR3A LBD binder 28
Cc1ccc(C(=O)N/N=C/c2c(O)ccc3ccccc23)cn1	none
CCOC(=O)c1ccc(NC(=O)COc2cc(=O)n(CC)c3ccccc23)cc1	none
COc1ccc(C(=O)COC(=O)C2COc3ccccc3O2)c(OC)c1 (configuration not stated)	none (no result: NR3A LBD binder, Arrestin-AP2 inh)
COc1ccc(OC)c(-c2csc(NC(=O)Cc3ccc(F)cc3)n2)c1	none
Cc1ccc(C(=O)N/C(=C\c2ccc(Br)cc2)c2nc(=S)[nH][nH]2)cc1	none
COc1ccc(NC(=O)C2Cc3c(-c4ccccc4)ccnc3O2)cc1OC (configuration not stated)	none (no result: NR3A LBD binder, Arrestin-AP2 inh)
O=C(O)c1cccc(NC2=Nc3cccc4cccc2c34)c1	none
O=C(Nc1ccc(N2CCOCC2)cc1)c1cccc(S(=O)(=O)N2CCCC2)c1	hiPSC survival 23.6
COc1ccc(Cn2c(O)c(C=Nc3ccc(O)cc3)c3ccccc3c2=O)cc1	NR3A LBD binder 23.3
CC(=O)c1cccc(NC(=O)CCS(=O)(=O)c2cc3c(cc2C)NC(=O)CO3)c1	NR3A LBD binder 52.7
Cc1[nH]n(C(N)=S)c(=O)c1N=Nc1cccc(Cl)c1	none
CCOC(=O)C1(C)CCCN(C(=O)c2cc(C)oc2C)C1 (configuration not stated)	none (no result: NR3A LBD binder, Arrestin-AP2 inh)
Cc1[nH]c2ccccc2c1SCC(=O)NNC(=O)Nc1ccc(OC(F)(F)F)cc1	NR3A LBD binder 12
Cc1nnc(SCC(=O)Nc2sc3c(c2C(=O)c2ccccc2)CCCC3)s1	NR3A LBD binder 10
CS(=O)(=O)c1cnc2c(-c3ccc(F)cc3)cnn2c1N	NR3A LBD binder 37
O=C(Cn1c(=O)oc2ccccc21)Nc1ccc(Br)cc1	none
O=C(O)c1nn(CCOc2ccc(Br)cc2)c(=O)c2ccccc12	Cardio protect 55.4
CC(O)(c1ccc(F)c(F)c1)c1nc(-c2cc(F)cc(F)c2)cs1 (configuration not stated)	none (no result: NR3A LBD binder, Arrestin-AP2 inh)
OC(c1ccc(F)cc1)c1nc(-c2ccc(F)c(Cl)c2)cs1 (configuration not stated)	none (no result: NR3A LBD binder, Arrestin-AP2 inh)
CN1NC(c2ccccc2)NN(C)C1=O	none (no result: NR3A LBD binder, Arrestin-AP2 inh)
Cc1ccccc1NS(=O)(=O)c1ccc(-c2ccc(=O)[nH]n2)o1	NR3A LBD binder 14.8
O=C(Nc1ccc(-c2nc3cc(NC(=O)c4cccs4)ccc3o2)cc1)c1cccs1	NR3A LBD binder 57
COc1ccc2c(C)cc(SCC(=O)NC3CCCCC3)nc2c1	none
NC(=O)CCCn1c(C(=O)c2ccc(Cl)cc2)c2ccc([N+](=O)[O-])cc2[n+]1[O-]	none
Cc1nc(-c2ccccc2)nc2[nH]ccc(=O)c12	NR3A LBD binder 10
O=C(c1cc(-c2ccccc2)on1)N(Cc1cccnc1)C(c1ccccn1)c1nc2ccccc2[nH]1 (configuration not stated)	none (no result: NR3A LBD binder, Arrestin-AP2 inh)
O=C(Nc1ccc(O)c(-c2nc3ccccc3s2)c1)c1cccs1	NR3A LBD binder 26
COc1cc(C(=O)N(Cc2ccccc2)c2cccc(C)c2)ccc1OC(F)F	NR3A LBD binder 14.1
CCN(C[C@H]1N[C@@](C)(C(=O)OC)[C@H]2C(=O)N(Cc3ccccc3)C(=O)[C@@H]12)C(=O)c1ccc(C(C)(C)C)cc1	Cardio protect 57
Cc1ccc(S(=O)(=O)NCC(c2ccco2)N2CCc3ccccc32)cc1 (configuration not stated)	NR3A LBD binder 15.5
COCCn1c(=NC(=O)c2ccc(S(=O)(=O)N3CCOCC3)cc2)sc2cc(S(N)(=O)=O)ccc21	none
O=C(Nc1ccncc1)c1cc(C2CCCCN2C(=O)CCc2ccccc2)on1 (configuration not stated)	none (no result: NR3A LBD binder, Arrestin-AP2 inh)
O=S(=O)(Nc1ccc(S(=O)(=O)N2CCOCC2)cc1)c1ccccc1	NR3A LBD binder 10.3
O=C(Nc1nc2c(F)cccc2s1)C1CC1	none
Cc1ccc(-c2nc3ccccc3n2C(C)C(=O)NC(C)(C)C)cc1 (configuration not stated)	none (no result: FAS-TE inh, Cardio protect, NR3A LBD binder, Arrestin-AP2 inh, hiPSC survival)
C=C(C)CNC(=S)N=Nc1c(O)[nH]c2ccc([N+](=O)[O-])cc12	NR3A LBD binder 25
Cc1cc(NC(=O)Nc2cccc(Cl)c2)n(-c2ccccn2)n1	NR3A LBD binder 33
CC(C)(C)NC(=S)NNC(=O)[C@H]1C[C@@H]1c1ccccc1	none
